Experimental data published in ChEMBL document CHEMBL4316601, “Esterase-Sensitive and pH-Controlled Carbon Monoxide Prodrugs for Treating Systemic Inflammation” (J Med Chem, 2019).
Calls of active or inactive are those of the source. The rule behind the calls is not given here.

What was measured:
[1] = molecular target: T1, Liver carboxylesterase (Sus scrofa, UniProt Q29550); assay: Drug metabolism in PBS buffer assessed as porcine liver esterase-mediated (1S,4S)-1,4-Dimethyl-7-oxo-5,6-diphenyl-3-(phenylsulfonyl)bicyclo[2.2.1]hept-5-ene-2-carbaldehyde formation at pH 7 at 20 uM incubated for 48 hrs by HPLC analysis; assay type: ADME; conditions: pig, isolated protein, pH 7, 48 h
T1 sequence (Q29550 whole entry): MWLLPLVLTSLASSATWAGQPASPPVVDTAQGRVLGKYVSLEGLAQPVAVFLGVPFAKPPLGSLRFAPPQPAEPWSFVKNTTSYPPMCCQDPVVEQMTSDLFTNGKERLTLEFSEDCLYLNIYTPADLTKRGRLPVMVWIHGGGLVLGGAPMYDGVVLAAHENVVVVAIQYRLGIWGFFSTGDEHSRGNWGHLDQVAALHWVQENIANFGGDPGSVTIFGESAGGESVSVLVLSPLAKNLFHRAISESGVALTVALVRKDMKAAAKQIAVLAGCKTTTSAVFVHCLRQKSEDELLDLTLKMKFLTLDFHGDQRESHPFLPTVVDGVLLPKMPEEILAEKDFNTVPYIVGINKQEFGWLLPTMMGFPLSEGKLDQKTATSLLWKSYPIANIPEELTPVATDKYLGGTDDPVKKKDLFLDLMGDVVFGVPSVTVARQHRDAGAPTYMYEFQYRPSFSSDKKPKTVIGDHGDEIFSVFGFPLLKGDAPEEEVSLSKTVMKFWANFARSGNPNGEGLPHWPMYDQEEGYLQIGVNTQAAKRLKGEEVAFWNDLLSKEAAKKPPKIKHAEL

[2] = system: RAW264.7; assay: Cytotoxicity against mouse RAW264.7 cells assessed as reduction in cell viability at 200 uM by WST8 assay; assay type: cell-based; conditions: raw264.7, 200 µM
[3] = system: RAW264.7; assay: Antiinflammatory activity in mouse RAW264.7 cells assessed as reduction in LPS-induced TNFalpha secretion at 12.5 to 100 uM preincubated for 4 hrs followed by LPS addition and measured after 1 hr by ELISA; assay type: functional, cell-based
[4] = system: Mus musculus; assay: Hepato-protective activity in LPS-stimulated C57BL/6 mouse assessed as reduction in LPS-induced liver injury at 10 mg/kg, ip pretreated for 30 mins followed by LPS addition and measured after 6 hrs by hematoxylin and eosin staining based assay; assay type: functional, organism-based
[5] = system: Mus musculus; assay: Antiinflammatory activity in LPS-stimulated C57BL/6 mouse assessed as inhibition of LPS-induced serum TNFalpha levels at 10 mg/kg, ip pretreated for 30 mins followed by LPS addition and measured after 6 hrs by ELISA; assay type: functional, organism-based
[6] = system: Mus musculus; assay: Hepatoprotective activity in LPS-stimulated C57BL/6 mouse assessed as reduction in LPS-induced AST levels at 10 mg/kg, ip pretreated for 30 mins followed by LPS addition and measured after 6 hrs; assay type: functional, organism-based
[7] = system: Mus musculus; assay: Hepatoprotective activity in LPS-stimulated C57BL/6 mouse assessed as reduction in LPS-induced ALT levels at 10 mg/kg, ip pretreated for 30 mins followed by LPS addition and measured after 6 hrs; assay type: functional, organism-based
[8] = molecular target: T1, Liver carboxylesterase; assay: Drug metabolism in PBS buffer assessed as porcine liver esterase-mediated (1S,4S)-1,4-Dimethyl-7-oxo-5,6-diphenyl-3-(phenylsulfonyl)bicyclo[2.2.1]hept-5-ene-2-carbaldehyde formation at pH 7 at 20 uM after 36 hrs by HPLC analysis; conditions: pig, pH 7, 36 h
[9] = molecular target: T1, Liver carboxylesterase; assay: Drug metabolism in PBS buffer assessed as porcine liver esterase-mediated 3',6'-dimethyl-[1,1':2',1''-terphenyl]-4'-carbaldehyde formation at pH 7 at 20 uM after 36 hrs by HPLC analysis; conditions: pig, pH 7, 36 h
Outline: (§1)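 Prodrug at a starting concentration of 20 was incubated with porcine liver esterase (3 U/mL) in PBS containing 5% DMSO at 37 °C. CO release was followed by HPLC as formation of the beta-elimination product.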

[10] = molecular target: T1, Liver carboxylesterase; assay: Drug metabolism in PBS buffer assessed as porcine liver esterase-mediated carbon monoxide release at pH 7 at 20 uM after 36 hrs by HPLC analysis; assay type: ADME; conditions: pig, isolated protein, pH 7, 36 h; outline: as §1
[11] = Drug metabolism in PBS buffer assessed as half life for carbon monoxide release at pH 7 by HPLC analysis
[12] = Drug metabolism in pH 7.4 PBS assessed as CO bounded myoglobin formation by measuring maximal absorption peak of deoxy-Mb incubated for 2 hrs by UV-vis absorption spectroscopy based myoglobin-CO assay
[13] = Drug metabolism in pH 7.4 PBS assessed as 3',6'-dimethyl-[1,1':2',1''-terphenyl]-4'-carbaldehyde fromation by HPLC
[14] = Drug metabolism in mouse serum assessed as esterase-mediated (1S,4S)-1,4-Dimethyl-7-oxo-5,6-diphenyl-3-(phenylsulfonyl)bicyclo[2.2.1]hept-5-ene-2-carbaldehyde metabolite formation by measuring half life by HPLC analysis; assay type: ADME, cell-free
Outline: (§2)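 The prodrug was incubated in mouse, rat, rabbit or human serum. HPLC followed esterase-mediated hydrolysis to the bicyclic intermediate, giving a half-life, and the subsequent beta-elimination was followed for up to 20 h.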

[15] = Drug metabolism in rat serum assessed as esterase-mediated (1S,4S)-1,4-Dimethyl-7-oxo-5,6-diphenyl-3-(phenylsulfonyl)bicyclo[2.2.1]hept-5-ene-2-carbaldehyde metabolite formation by measuring half life by HPLC analysis; assay type: ADME, cell-free; outline: as §2
[16] = Drug metabolism in rabbit serum assessed as esterase-mediated (1S,4S)-1,4-Dimethyl-7-oxo-5,6-diphenyl-3-(phenylsulfonyl)bicyclo[2.2.1]hept-5-ene-2-carbaldehyde metabolite formation by measuring half life by HPLC analysis; assay type: ADME, cell-free, Oryctolagus cuniculus; outline: as §2
[17] = Drug metabolism in human serum assessed as esterase-mediated (1S,4S)-1,4-Dimethyl-7-oxo-5,6-diphenyl-3-(phenylsulfonyl)bicyclo[2.2.1]hept-5-ene-2-carbaldehyde metabolite formation by measuring half life by HPLC analysis; assay type: ADME, cell-free; outline: as §2
[18] = Drug metabolism in mouse RAW264.7 cells assessed as carbon monoxide release at 50 uM after 5 hrs by COP1-based fluorescence assay; assay type: ADME, cell-based; conditions: raw264.7, 5 h
[19] = system: RAW264.7; assay: Antiinflammatory activity in mouse RAW264.7 cells assessed as reduction in LPS-induced TNFalpha secretion preincubated for 4 hrs followed by LPS addition and measured after 1 hr by ELISA; assay type: functional, cell-based
[20] = system: Mus musculus; assay: Antiinflammatory activity in LPS-stimulated ip dosed C57BL/6 mouse assessed as inhibition of LPS-induced serum TNFalpha levels pretreated for 30 mins followed by LPS addition and measured after 6 hrs by ELISA; assay type: functional, organism-based
[21] = system: Mus musculus; assay: Hepatoprotective activity in LPS-stimulated ip dosed C57BL/6 mouse assessed as reduction in LPS-induced AST levels pretreated for 30 mins followed by LPS addition and measured after 6 hrs; assay type: functional, organism-based
[22] = system: Mus musculus; assay: Hepatoprotective activity in LPS-stimulated ip dosed C57BL/6 mouse assessed as reduction in LPS-induced ALT levels pretreated for 30 mins followed by LPS addition and measured after 6 hrs; assay type: functional, organism-based
[23] = molecular target: T1, Liver carboxylesterase; assay: Drug metabolism in PBS buffer assessed as porcine liver esterase-mediated carbon monoxide release at pH 7 at 20 uM incubated for 48 hrs by HPLC analysis; assay type: ADME; conditions: pig, isolated protein, pH 7, 48 h; outline: as §1
[24] = Drug metabolism in PBS buffer assessed as (1S,4S)-1,4-Dimethyl-7-oxo-5,6-diphenyl-3-(phenylsulfonyl)bicyclo[2.2.1]hept-5-ene-2-carbaldehyde formation at pH 7 at 20 uM in absence of porcine liver esterase after 6 hrs by HPLC analysis
Outline: (§3)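 The prodrug was incubated without porcine liver esterase for up to 6 h, in either PBS (pH 7) or simulated gastric fluid (pH ~1). HPLC monitored hydrolysis to the acetal-cleaved bicyclic intermediate.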

[25] = Drug metabolism in pH 1 SGF assessed as (1S,4S)-1,4-Dimethyl-7-oxo-5,6-diphenyl-3-(phenylsulfonyl)bicyclo[2.2.1]hept-5-ene-2-carbaldehyde formation at 20 uM in absence of porcine liver esterase after 6 hrs by HPLC analysis; outline: as §3
[26] = molecular target: T1, Liver carboxylesterase; assay: Drug metabolism in pH 1 SGF assessed as porcine liver esterase-mediated (1S,4S)-1,4-Dimethyl-7-oxo-5,6-diphenyl-3-(phenylsulfonyl)bicyclo[2.2.1]hept-5-ene-2-carbaldehyde formation at 20 uM after 2 mins by HPLC analysis; assay type: ADME; conditions: pig, isolated protein, pH 1, 2 min
Outline: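 The prodrug was incubated in simulated gastric fluid (pH ~1) containing porcine liver esterase at 37 °C. HPLC tracked formation of the hydrolysed bicyclic intermediate and of the beta-elimination product for up to 7 h.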

[27] = system: RAW264.7; assay: Cytotoxicity against mouse RAW264.7 cells assessed as reduction in cell viability at 50 uM uM incubated for 5 hrs by WST8 assay; assay type: cell-based; conditions: raw264.7, 5 h

With `C[C@@]12C(=O)[C@](C)(C(c3ccccc3)=C1c1ccccc1)[C@@H](S(=O)(=O)c1ccccc1)[C@H]2C(OC(=O)C1CC1)OC(=O)C1CC1` the Drug metabolism [1] was “Metabolite_Detected”.
In the case of `Cc1cc(C=O)c(C)c(-c2ccccc2)c1-c1ccccc1`, the Activity [2] is reported as “Non-Toxic”, the inhibition [3] is reported as “inactive” and the Activity [4] is reported as “inactive”. The Activity [5] was “inactive”, the Activity [6] was “inactive” and the Activity [7] was “inactive”.
For `CCCC(=O)OC(OC(=O)CCC)[C@@H]1[C@H](S(=O)(=O)c2ccccc2)[C@]2(C)C(=O)[C@]1(C)C(c1ccccc1)=C2c1ccccc1`, the Drug metabolism [1] was “Metabolite_Detected”.
For `CC(C)(C)C(=O)OC(OC(=O)C(C)(C)C)[C@@H]1[C@H](S(=O)(=O)c2ccccc2)[C@]2(C)C(=O)[C@]1(C)C(c1ccccc1)=C2c1ccccc1`, the Drug metabolism [8] was “Metabolite_Notdetected”, the Drug metabolism [9] was “Metabolite_Notdetected” and the Drug metabolism [10] was “Metabolite_Notdetected”.
For `C[C@@]12C(=O)[C@](C)(C(c3ccccc3)=C1c1ccccc1)[C@@H](S(=O)(=O)c1ccccc1)[C@H]2C=O`, the T1/2 [11] was 30 min, the Drug metabolism [12] was “Metabolite detected” and the Drug metabolism [13] was “Metabolite detected”.
With `CC(=O)OC(OC(C)=O)[C@@H]1[C@H](S(=O)(=O)c2ccccc2)[C@]2(C)C(=O)[C@]1(C)C(c1ccccc1)=C2c1ccccc1` the Drug metabolism [1] was “Metabolite_Detected”, the t1/2 [14] was 3 min and the t1/2 [15] was 10 min. For the same molecule, the t1/2 [16] was 30 min, the t1/2 [17] was 840 min and the Drug metabolism [18] was “Metabolite_Detected”. For the same molecule, the inhibition [19] was “Dose-dependent effect”, the Activity [20] was “Dose-dependent effect” and the Activity [21] was “Dose-dependent effect”. The Activity [22] was “Dose-dependent effect”, the Activity [4] was “Active” and the t1/2 [23] was 30 to 480 min. The Drug metabolism [24] was “Metabolite not detected”, the Drug metabolism [25] was “Metabolite not detected” and the Drug metabolism [26] was “Metabolite_Detected”. The Activity [27] was “Non-Toxic”.
